Data as given in ChEMBL document CHEMBL3244070, “Spiro[isobenzofuran-1(3H),4'-piperidines]. 3. Diuretic and antihypertensive properties of compounds containing a sulfur attached to nitrogen” (1978).
The source made the active and inactive calls. The rule behind the calls is not given here.

Legend:
Rattus norvegicus [1] = assay: Diuretic activity in acute sodium loaded Wistar rat assessed as urine volume at 25 mg/kg, po measured for 0 to 5 hrs post drug dosing relative to urea; format: functional
How it was run: (§1)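 Female Wistar rats (150–200 g), fasted 16 h. Drug in 1% saline given orally at 15 mL/kg; animals kept in individual metabolic cages with water ad libitum. Urine collected 0–5 h. Each test had vehicle and urea (1000 mg/kg) groups. Na⁺ and K⁺ measured by flame photometry, Cl⁻ by chloride analyzer. Group means for volume and each ion expressed as a ratio to the urea group.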

Rattus norvegicus [2] = assay: Diuretic activity in acute sodium loaded Wistar rat assessed as urine volume at 50 mg/kg, po measured for 0 to 5 hrs post drug dosing relative to urea; format: functional; how it was run: as §1
Rattus norvegicus [3] = assay: Diuretic activity in acute sodium loaded Wistar rat assessed as potassium level in urine at 25 mg/kg, po measured for 0 to 5 hrs post drug dosing by flame photometer relative to urea; format: functional; how it was run: as §1
Rattus norvegicus [4] = assay: Diuretic activity in acute sodium loaded Wistar rat assessed as potassium level in urine at 50 mg/kg, po measured for 0 to 5 hrs post drug dosing by flame photometer relative to urea; format: functional; how it was run: as §1
Rattus norvegicus [5] = assay: Antihypertensive activity in spontaneous hypertensive rat assessed as drop in systolic blood pressure at 25 mg/kg, po administered at 0 hrs on days 1, 2 and 3 measured at 2 hrs after drug dose on day 3 by indirect tail-cuff method; format: functional, Artery
How it was run: (§2)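 Spontaneously hypertensive rats, tail-cuff (indirect) systolic pressure. Pairs of rats held in a wire basket, conditioned 20 min in a 40 °C incubator. Each reading is the mean of 3–5 determinations. Rats had 2-week training for baseline; those below 175 mmHg were excluded. Oral dosing at 0 h on days 1–3 in groups of six, read before dosing and 2 h after the day-3 dose; paired t test.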

Rattus norvegicus [6] = assay: Diuretic activity in acute sodium loaded Wistar rat assessed as sodium level in urine at 25 mg/kg, po measured for 0 to 5 hrs post drug dosing by flame photometer relative to urea; format: functional; how it was run: as §1
Rattus norvegicus [7] = assay: Diuretic activity in acute sodium loaded Wistar rat assessed as chloride level in urine at 25 mg/kg, po measured for 0 to 5 hrs post drug dosing by chloride analyzer relative to urea; format: functional; how it was run: as §1
Rattus norvegicus [8] = assay: Diuretic activity in acute sodium loaded Wistar rat assessed as sodium level in urine at 50 mg/kg, po measured for 0 to 5 hrs post drug dosing by flame photometer relative to urea; format: functional; how it was run: as §1
Rattus norvegicus [9] = assay: Diuretic activity in acute sodium loaded Wistar rat assessed as chloride level in urine at 50 mg/kg, po measured for 0 to 5 hrs post drug dosing by chloride analyzer relative to urea; format: functional; how it was run: as §1
Mus musculus = assay: Antidepressant activity in CD-1 mouse at 25 mg/kg, ip administered 30 mins prior to tetrabenazine challenge measured after 30 mins by tetrabenazine assay; format: functional, organism-based; design: dose 25 mg/kg
Rattus norvegicus [10] = assay: Antihypertensive activity in spontaneous hypertensive rat assessed as drop in systolic blood pressure at 50 mg/kg, po administered at 0 hrs on days 1, 2 and 3 measured at 2 hrs after drug dose on day 3 by indirect tail-cuff method; format: functional, Artery; how it was run: as §2
Rattus norvegicus [11] = assay: Antihypertensive activity in spontaneous hypertensive rat assessed as drop in systolic blood pressure at 100 mg/kg, po administered at 0 hrs on days 1, 2 and 3 measured at 2 hrs after drug dose on day 3 by indirect tail-cuff method; format: functional, Artery; how it was run: as §2
Rattus norvegicus [12] = assay: Hypotensive activity in DOCA rat at 25 to 50 mg/kg, po; format: functional, organism-based
Rattus norvegicus [13] = assay: Diuretic activity in acute sodium loaded Wistar rat assessed as urine volume at 2 mg/kg, po measured for 0 to 5 hrs post drug dosing relative to urea; format: functional; how it was run: as §1
Rhesus monkey = assay: Diuretic activity in rhesus monkey at 10 to 20 mg/kg, po; format: functional, organism-based; conditions: Macaca mulatta, Urine
Canis familiaris [14] = assay: Diuretic activity in dog at 20 mg/kg, iv; format: functional, organism-based; design: dose 20 mg/kg; conditions: Canis lupus familiaris, Urine
Canis familiaris [15] = assay: Diuretic activity in dog at 1 to 50 mg/kg, po; format: functional, organism-based; conditions: Canis lupus familiaris, Urine
Rattus norvegicus [16] = assay: Diuretic activity in acute sodium loaded Wistar rat assessed as chloride level in urine at 5 mg/kg, po measured for 0 to 5 hrs post drug dosing by chloride analyzer relative to urea; format: functional; how it was run: as §1
Rattus norvegicus [17] = assay: Diuretic activity in acute sodium loaded Wistar rat assessed as urine volume at 5 mg/kg, po measured for 0 to 5 hrs post drug dosing relative to urea; format: functional; how it was run: as §1
Rattus norvegicus [18] = assay: Diuretic activity in acute sodium loaded Wistar rat assessed as chloride level in urine at 10 mg/kg, po measured for 0 to 5 hrs post drug dosing by chloride analyzer relative to urea; format: functional; how it was run: as §1
Rattus norvegicus [19] = assay: Diuretic activity in acute sodium loaded Wistar rat assessed as potassium level in urine at 10 mg/kg, po measured for 0 to 5 hrs post drug dosing by flame photometer relative to urea; format: functional; how it was run: as §1
Rattus norvegicus [20] = assay: Diuretic activity in acute sodium loaded Wistar rat assessed as urine volume at 10 mg/kg, po measured for 0 to 5 hrs post drug dosing relative to urea; format: functional; how it was run: as §1
Rattus norvegicus [21] = assay: Diuretic activity in acute sodium loaded Wistar rat assessed as potassium level in urine at 2 mg/kg, po measured for 0 to 5 hrs post drug dosing by flame photometer relative to urea; format: functional; how it was run: as §1
Rattus norvegicus [22] = assay: Diuretic activity in acute sodium loaded Wistar rat assessed as potassium level in urine at 5 mg/kg, po measured for 0 to 5 hrs post drug dosing by flame photometer relative to urea; format: functional; how it was run: as §1
Canis familiaris [23] = assay: Antihypertensive activity in acute anesthetized dog at 10 mg/kg, iv; format: functional, organism-based; design: dose 10 mg/kg; conditions: Canis lupus familiaris
Rattus norvegicus [24] = assay: Diuretic activity in acute sodium loaded Wistar rat assessed as chloride level in urine at 2 mg/kg, po measured for 0 to 5 hrs post drug dosing by chloride analyzer relative to urea; format: functional; how it was run: as §1
Rattus norvegicus [25] = assay: Diuretic activity in acute sodium loaded Wistar rat assessed as sodium level in urine at 5 mg/kg, po measured for 0 to 5 hrs post drug dosing by flame photometer relative to urea; format: functional; how it was run: as §1
Rattus norvegicus [26] = assay: Diuretic activity in acute sodium loaded Wistar rat assessed as sodium level in urine at 2 mg/kg, po measured for 0 to 5 hrs post drug dosing by flame photometer relative to urea; format: functional; how it was run: as §1
Rattus norvegicus [27] = assay: Diuretic activity in acute sodium loaded Wistar rat assessed as sodium level in urine at 10 mg/kg, po measured for 0 to 5 hrs post drug dosing by flame photometer relative to urea; format: functional; how it was run: as §1
Rattus norvegicus [28] = assay: Antihypertensive activity in spontaneous hypertensive rat assessed as drop in systolic blood pressure at 10 mg/kg, po administered at 0 hrs on days 1, 2 and 3 measured at 2 hrs after drug dose on day 3 by indirect tail-cuff method; format: functional, Artery; how it was run: as §2

SMILES	Ratio (Rattus norvegicus [1])	Ratio (Rattus norvegicus [2])	Ratio (Rattus norvegicus [3])	Ratio (Rattus norvegicus [4])	Ratio (Rattus norvegicus [6])	Ratio (Rattus norvegicus [8])	Ratio (Rattus norvegicus [9])	Activity (Mus musculus)	Activity (Rattus norvegicus [10]) [mmHg]	also measured
O=[N+]([O-])c1ccc(SN2CCC3(CC2)OC(c2ccccc2)c2ccccc23)cc1 (stereo not given)	0.59	1.73	0.58	1.2	0.76	2.41	2.3	inactive	–	Activity (Rattus norvegicus [5]): 9 mmHg; Ratio (Rattus norvegicus [7]): 0.75
O=S(=O)(c1ccccc1)N1CCC2(CC1)OC(c1ccccc1)c1ccccc12 (stereo not given)	–	0.63	–	0.57	–	0.7	0.79	inactive	13	–
[O-][S+](c1ccccc1)N1CCC2(CC1)OC(c1ccccc1)c1ccccc12 (stereo not given)	0.81	1.74	0.68	1	1.22	2.2	–	inactive	–	Ratio (Rattus norvegicus [7]): 1.18; Activity (Rattus norvegicus [11]): 22 mmHg
COc1ccc(SN2CCC3(CC2)OC(c2ccccc2)c2ccccc23)cc1 (stereo not given)	1.4	1.47	0.84	0.8	0.97	1.78	1.47	inactive	14	–
NS(=O)(=O)c1cc2c(cc1Cl)N=CNS2(=O)=O [CHLOROTHIAZIDE]	–	1.6	–	1.1	–	2.2	–	–	–	–
c1ccc(SN2CCC3(CC2)OC(c2ccccc2)c2ccccc23)cc1 (stereo not given)	2.2	1.71	1.2	0.97	2.5	1.83	1.85	inactive	66	Activity (Rattus norvegicus [12]): Active; Ratio (Rattus norvegicus [13]): 1; Activity (Rhesus monkey): inactive; Activity (Canis familiaris [14]): inactive; Activity (Canis familiaris [15]): inactive; Activity (Rattus norvegicus [5]): 44 mmHg; Ratio (Rattus norvegicus [16]): 1.43; Ratio (Rattus norvegicus [17]): 1.2; Ratio (Rattus norvegicus [18]): 1.62; Ratio (Rattus norvegicus [19]): 0.94; Ratio (Rattus norvegicus [20]): 1.49; Ratio (Rattus norvegicus [21]): 0.74; Ratio (Rattus norvegicus [22]): 0.86; Activity (Canis familiaris [23]): inactive; Ratio (Rattus norvegicus [24]): 1.19; Ratio (Rattus norvegicus [25]): 1.31; Ratio (Rattus norvegicus [26]): 1.2; Ratio (Rattus norvegicus [27]): 1.69
N=C(N)NCCN1CCCCCCC1 [GUANETHIDINE]	–	–	–	–	–	–	–	–	–	Activity (Rattus norvegicus [28]): 34 mmHg
